pIC50: −log10 of the molar value.
Assays:
[1] = molecular target: Bromodomain-containing protein 4 (Homo sapiens, UniProt O60885); assay: Inhibition of recombinant human His-tagged BRD4 bromodomain 1/2 (2 to 1362 residues) expressed in […] insect cells using biotinylated H4(1 to 21)K5/8/12/16Ac peptide as substrate preincubated for 30 mins followed by substrate addition and measured after 30 mins by Alpha screen assay
[2] = test system: A549; assay: Antiproliferative activity against human A549 cells incubated for 48 hrs by MTT assay; assay type: functional, cell-based; conditions: A549, 48 h
How it was run: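 Cells kept in DMEM or RPMI 1640 with 10% FBS at 37 °C, 5% CO2. MTT added for 4 h at 37 °C, formazan dissolved in DMSO, OD read at 570 nm. Survival % taken relative to blank and control wells. Triplicate runs; IC50 from curve fit.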

| SMILES | pIC50 [1] | pIC50 [2] |
| --- | --- | --- |
| CCCS(=O)(=O)Nc1ccc2[nH]c(=O)c3ccccc3c2c1 | 5.17 | – |
| O=C(Nc1ccc2[nH]c(=O)c3ccccc3c2c1)c1ccccc1 | 4.73 | – |
| COc1ccc(S(=O)(=O)Nc2ccc3[nH]c(=O)c4ccccc4c3c2)cc1 | 5.88 | – |
| O=c1[nH]c2ccc(NS(=O)(=O)C3CCCCC3)cc2c2ccccc12 | 5.23 | – |
| COc1ccccc1S(=O)(=O)Nc1ccc2[nH]c(=O)c3ccccc3c2c1 | 6.32 | – |
| O=c1[nH]c2ccc(NS(=O)(=O)c3ccccc3)cc2c2ccccc12 | 5.79 | – |
| COc1cc(Cl)ccc1S(=O)(=O)Nc1ccc2oc(=O)ccc2c1 | 6.03 | 5.33 |
| O=c1[nH]c2ccc(NS(=O)(=O)c3ccc4ccccc4c3)cc2c2ccccc12 | 5.14 | – |
| O=c1[nH]c2ccc(NS(=O)(=O)C3CCCC3)cc2c2ccccc12 | 5.21 | – |
| N#Cc1cccc(S(=O)(=O)Nc2ccc3[nH]c(=O)c4ccccc4c3c2)c1 | 5.75 | – |
| O=c1[nH]c2ccc(NS(=O)(=O)c3cccs3)cc2c2ccccc12 | 5.17 | – |
| CC(C)(C)c1ccc(S(=O)(=O)Nc2ccc3[nH]c(=O)c4ccccc4c3c2)cc1 | 5.95 | – |
| O=c1[nH]c2ccc(NS(=O)(=O)c3ccc4c(c3)CCO4)cc2c2ccccc12 | 4.88 | – |
| CCCCS(=O)(=O)Nc1ccc2[nH]c(=O)c3ccccc3c2c1 | 5.26 | – |
| O=C(Nc1ccccc1)Nc1ccc2[nH]c(=O)c3ccccc3c2c1 | 5.00 | – |
| O=c1[nH]c2ccc(NS(=O)(=O)c3cccc(Cl)c3)cc2c2ccccc12 | 6.10 | – |
| O=c1[nH]c2ccc(NS(=O)(=O)c3ccccc3Cl)cc2c2ccccc12 | 5.90 | – |
| O=c1[nH]c2ccc(NS(=O)(=O)Cc3ccccc3)cc2c2ccccc12 | 5.29 | – |
| O=c1[nH]c2ccc(NS(=O)(=O)c3ccc(Cl)cc3)cc2c2ccccc12 | 6.07 | – |
| O=C(Nc1ccc2[nH]c(=O)c3ccccc3c2c1)Oc1ccccc1 | 5.22 | – |
